ChEMBL document CHEMBL1121836, “Effect of structural change on acute toxicity and antiinflammatory activity in a series of imidazothiazoles and thiazolobenzimidazoles” (J Med Chem, 1981)
Values joined by “and” are separate entries in the source; they are usually repeats but may differ in a detail not shown here. Identical values can stand only once.

Assays:
Mus musculus [1] = species: Mus musculus; test: Dose giving one-half of average maximal [40%] response in carrageenan assay; format: functional
Mus musculus [2] = species: Mus musculus; test: Dose giving one-half of average maximal [40%] response in phenylquinone writhing assay; format: functional
Mus musculus [3] = species: Mus musculus; test: Neurotoxic dose that causes minimal recognizable neurotoxicity in 50% of animals tested; format: functional
Procedure, shortened: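 Mice dosed orally or intraperitoneally; neurotoxicity scored on five end points, including a positional sense test in which a hind leg lowered over a table edge should be quickly lifted back to a normal position. NTD50 is the dose giving minimal recognizable neurotoxicity in 50% of animals tested.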

Rattus norvegicus [4] = species: Rattus norvegicus; test: Ulcerogenic dose that produced gastric lesions, ulcers and/or hemorrhage in 50% of the animals tested; format: functional, Stomach
Procedure, shortened: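 Ten male Sprague–Dawley rats (ca. 160 g) were fasted 24 h with water available, then dosed po with compound or vehicle. At 4 h they were killed with CO2, and stomachs were opened along the greater curvature. A nonbiased observer scored ulcers, pitting or hemorrhagic spots. UD50 (lesions in 50% of animals) was determined by Litchfield–Wilcoxon.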

[5] = Lethal dose evaluated in NPP assay; format: toxicity, organism-based; conditions: mouse, in vivo
[6] = (§1) Compound was evaluated for the toxicity in mice; format: organism-based; conditions: mouse, in vivo
Mus musculus [7] = test: Compound was evaluated for the percent reduction of carrageenan induced edema in mice at dose of 200 mg/kg; format: functional
Mus musculus [8] = test: Percent analgesia in phenylquinone writhing assay at 10 mg/kg; format: functional
Procedure, shortened: (§2)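 Groups of 10 male mice were dosed orally with compound dissolved or suspended in 0.25% methylcellulose (0.25 mL per mouse). After the designated interval they were challenged ip with 0.25 mL of 0.02% phenylquinone in aqueous ethanol (95:5). Read-out is the percentage of mice protected from writhing.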

Mus musculus [9] = test: Percent analgesia in phenylquinone writhing assay at 100 mg/kg; format: functional; procedure, shortened: as §2
Mus musculus [10] = test: Percent analgesia in phenylquinone writhing assay at 30 mg/kg; format: functional; procedure, shortened: as §2
Mus musculus [11] = test: Compound was evaluated for the percent reduction of carrageenan induced edema in mice at dose of 10 mg/kg; format: functional
Mus musculus [12] = test: Compound was evaluated for the percent reduction of carrageenan induced edema in mice at dose of 100 mg/kg; format: functional
Mus musculus [13] = test: Compound was evaluated for the percent reduction of carrageenan induced edema in mice at dose of 30 mg/kg; format: functional
Mus musculus [14] = test: Compound was evaluated for the percent reduction of carrageenan induced edema in mice at dose of 3 mg/kg; format: functional
Rattus norvegicus [15] = test: Compound was evaluated in the developed adjuvant arthritis assay at a dose of 100 mg/kg for the percent reduction of carrageenan induced edema (LHF) on 21st day; format: functional
Procedure, shortened: (§3)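 Rats received 0.1 mL heat-killed Mycobacterium tuberculosis suspension (3.5 mg/mL) into the left hind footpad on day 1. On day 20, animals with developed arthritis (all four paws swollen, tail and ears involved) were used. Oral gavage in 0.25% methylcellulose (0.005 mL/g) on days 20 and 22. Hind paw volumes were recorded daily on days 20–23. Mean group volume is expressed as percent change from day 20.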

Rattus norvegicus [16] = test: Compound was evaluated in the developed adjuvant arthritis assay at a dose of 100 mg/kg for the percent reduction of carrageenan induced edema (LHF) on 22nd day; format: functional; procedure, shortened: as §3
Rattus norvegicus [17] = test: Compound was evaluated in the developed adjuvant arthritis assay at a dose of 100 mg/kg for the percent reduction of carrageenan induced edema (LHF) on 23rd day; format: functional; procedure, shortened: as §3
Rattus norvegicus [18] = test: Compound was evaluated in the developed adjuvant arthritis assay at a dose of 30 mg/kg for the percent reduction of carrageenan induced edema (LHF) on 21st day; format: functional; procedure, shortened: as §3
Rattus norvegicus [19] = test: Compound was evaluated in the developed adjuvant arthritis assay at a dose of 30 mg/kg for the percent reduction of carrageenan induced edema (LHF) on 22nd day; format: functional; procedure, shortened: as §3
Rattus norvegicus [20] = test: Compound was evaluated in the developed adjuvant arthritis assay at a dose of 30 mg/kg for the percent reduction of carrageenan induced edema (LHF) on 23rd day; format: functional; procedure, shortened: as §3
Rattus norvegicus [21] = test: Compound was evaluated in the developed adjuvant arthritis assay at a dose of 300 mg/kg for the percent reduction of carrageenan induced edema (LHF) on 21st day; format: functional; procedure, shortened: as §3
Rattus norvegicus [22] = test: Compound was evaluated in the developed adjuvant arthritis assay at a dose of 300 mg/kg for the percent reduction of carrageenan induced edema (LHF) on 22nd day; format: functional; procedure, shortened: as §3
Rattus norvegicus [23] = test: Compound was evaluated in the developed adjuvant arthritis assay at a dose of 300 mg/kg for the percent reduction of carrageenan induced edema (LHF) on 23rd day; format: functional; procedure, shortened: as §3
Mus musculus [24] = test: Compound was evaluated for the percent reduction of carrageenan induced edema in mice at dose of 1 mg/kg; format: functional
Mus musculus [25] = test: Compound was evaluated for the percent reduction of carrageenan induced edema in mice at dose of 25 mg/kg; format: functional
Mus musculus [26] = test: Compound was evaluated for the percent reduction of carrageenan induced edema in mice at dose of 50 mg/kg; format: functional
Mus musculus [27] = species: Mus musculus; test: as §1; format: organism-based; conditions: in vivo
Rattus norvegicus [28] = test: Compound was evaluated in the developed adjuvant arthritis assay at a dose of 10 mg/kg for the percent reduction of carrageenan induced edema (LHF) on 21st day; format: functional; procedure, shortened: as §3
Rattus norvegicus [29] = test: Compound was evaluated in the developed adjuvant arthritis assay at a dose of 10 mg/kg for the percent reduction of carrageenan induced edema (LHF) on 22nd day; format: functional; procedure, shortened: as §3
Rattus norvegicus [30] = test: Compound was evaluated in the developed adjuvant arthritis assay at a dose of 10 mg/kg for the percent reduction of carrageenan induced edema (LHF) on 23rd day; format: functional; procedure, shortened: as §3
Rattus norvegicus [31] = test: Compound was evaluated in the developed adjuvant arthritis assay at a dose of 3 mg/kg for the percent reduction of carrageenan induced edema (LHF) on 22nd day; format: functional; procedure, shortened: as §3
Rattus norvegicus [32] = test: Compound was evaluated in the developed adjuvant arthritis assay at a dose of 3 mg/kg for the percent reduction of carrageenan induced edema (LHF) on 23rd day; format: functional; procedure, shortened: as §3
Rattus norvegicus [33] = test: Compound was evaluated in the developed adjuvant arthritis assay at a dose of 3 mg/kg for the percent reduction of carrageenan induced edema (LHF) on 21st day; format: functional; procedure, shortened: as §3
Mus musculus [34] = test: Percent analgesia in phenylquinone writhing assay at 1 mg/kg; format: functional; procedure, shortened: as §2
Mus musculus [35] = test: Percent analgesia in phenylquinone writhing assay at 3 mg/kg; format: functional; procedure, shortened: as §2
Mus musculus [36] = test: Percent analgesia in phenylquinone writhing assay at 0.3 mg/kg; format: functional; procedure, shortened: as §2
Mus musculus [37] = test: Compound was evaluated for the percent reduction of carrageenan induced edema in mice at dose of 0.3 mg/kg; format: functional
Mus musculus [38] = test: Compound was evaluated for the percent reduction of carrageenan induced edema in mice at dose of 1.0 mg/kg; format: functional
Mus musculus [39] = test: Compound was evaluated for the percent reduction of carrageenan induced edema in mice at dose of 3.0 mg/kg; format: functional
Rattus norvegicus [40] = test: Compound was evaluated in the developed adjuvant arthritis assay at a dose of 0.3 mg/kg for the percent reduction of carrageenan induced edema (LHF) on 22nd day; format: functional; procedure, shortened: as §3
Rattus norvegicus [41] = test: Compound was evaluated in the developed adjuvant arthritis assay at a dose of 0.3 mg/kg for the percent reduction of carrageenan induced edema (LHF) on 23rd day; format: functional; procedure, shortened: as §3
Rattus norvegicus [42] = test: Compound was evaluated in the developed adjuvant arthritis assay at a dose of 1 mg/kg for the percent reduction of carrageenan induced edema (LHF) on 21nd day; format: functional; procedure, shortened: as §3
Rattus norvegicus [43] = test: Compound was evaluated in the developed adjuvant arthritis assay at a dose of 1 mg/kg for the percent reduction of carrageenan induced edema (LHF) on 22nd day; format: functional; procedure, shortened: as §3
Rattus norvegicus [44] = test: Compound was evaluated in the developed adjuvant arthritis assay at a dose of 1 mg/kg for the percent reduction of carrageenan induced edema (LHF) on 23rd day; format: functional; procedure, shortened: as §3
Mus musculus [45] = test: Compound was evaluated for the percent reduction of carrageenan induced edema in mice at dose of 75 mg/kg; format: functional

## CCCCC1C(=O)N(c2ccccc2)N(c2ccccc2)C1=O [PHENYLBUTAZONE]
Mus musculus [1]
  ED50: 50 mg/kg
Mus musculus [2]
  ED50: 64 mg/kg
Mus musculus [3]
  NTD50: 690 mg/kg
Rattus norvegicus [4]
  UD50: 75 mg/kg
[5]
  LD50: > 300 mg/kg

## CC1=C(C(=O)Nc2c(Cl)cccc2Cl)SC2=NCCN21
[6]
  LD50: 60 mg/kg

## CC1(C)CN2C(CS(=O)(=O)c3ccccc3)=CSC2=N1
Mus musculus [7]
  Reduction: 5%

## CS(=O)(=O)C1=C(c2ccccc2)N2CCN=C2S1
Mus musculus [8]
  Analgesia: 10%
Mus musculus [9]
  Analgesia: 90%
Mus musculus [10]
  Analgesia: 60%
Mus musculus [1]
  ED50: 30 mg/kg
Mus musculus [2]
  ED50: 30 mg/kg
[6]
  LD50: > 300 mg/kg
Mus musculus [11]
  Reduction: 33%
Mus musculus [7]
  Reduction: 43%
Mus musculus [12]
  Reduction: 30%
Mus musculus [3]
  NTD50: 690 mg/kg
Mus musculus [13]
  Reduction: 26%
Mus musculus [14]
  Reduction: 15%
Rattus norvegicus [15]
  Reduction: 11%
Rattus norvegicus [16]
  Reduction: 26%
Rattus norvegicus [17]
  Reduction: 16%
Rattus norvegicus [18]
  Reduction: 10%
Rattus norvegicus [19]
  Reduction: 15%
Rattus norvegicus [20]
  Reduction: 7%
Rattus norvegicus [21]
  Reduction: 10%
Rattus norvegicus [22]
  Reduction: 19%
Rattus norvegicus [23]
  Reduction: 17%
Rattus norvegicus [4]
  UD50: >100 mg/kg
[5]
  LD50: > 1000 mg/kg

## CC1=CSC2=NC3CCCCC3N12 (cis isomer)
[6]
  LD50: 20 mg/kg
Mus musculus [24]
  Reduction: 15%
Mus musculus [25]
  Reduction: 57%
Mus musculus [26]
  Reduction: 80%

## CC1=C(C(=O)N2C(C)CCC2C)SC2=NCCN21 (configuration not stated)
[6]
  LD50: 240 mg/kg
Mus musculus [7]
  Reduction: 20%

## CC1=CSC2=NC3CCCCC3N12 (trans isomer)
Mus musculus [27]
  LD50: 20 mg/kg
Mus musculus [25]
  Reduction: 76%
Mus musculus [26]
  Reduction: 100%
Rattus norvegicus [28]
  Reduction: 10%
Rattus norvegicus [29]
  Reduction: 18%
Rattus norvegicus [30]
  Reduction: 19%
Rattus norvegicus [31]
  Reduction: 2%
Rattus norvegicus [32]
  Reduction: 2%
Rattus norvegicus [18]
  Reduction: 10%
Rattus norvegicus [19]
  Reduction: 19%
Rattus norvegicus [20]
  Reduction: 18%
Rattus norvegicus [33]
  Reduction: 0%

## COc1ccc2c(c1)c(CC(=O)O)c(C)n2C(=O)c1ccc(Cl)cc1 [INDOMETHACIN]
Mus musculus [34]
  Analgesia: 60%
Mus musculus [35]
  Analgesia: 70%
Mus musculus [36]
  Analgesia: 20%
Mus musculus [1]
  ED50: 1 mg/kg
Mus musculus [2]
  ED50: 1 mg/kg
[6]
  LD50: 160 mg/kg
Mus musculus [37]
  Reduction: 11%
Mus musculus [38]
  Reduction: 22%
Mus musculus [39]
  Reduction: 39%
Mus musculus [3]
  NTD50: 110 mg/kg
Rattus norvegicus [40]
  Reduction: 21%
Rattus norvegicus [41]
  Reduction: 13% and 19%
Rattus norvegicus [42]
  Reduction: 21%
Rattus norvegicus [43]
  Reduction: 29%
Rattus norvegicus [44]
  Reduction: 29%
Rattus norvegicus [31]
  Reduction: 25%
Rattus norvegicus [32]
  Reduction: 35%
Rattus norvegicus [33]
  Reduction: 17%
Rattus norvegicus [4]
  UD50: 6 mg/kg
[5]
  LD50: 160 mg/kg

## CC1=C(C(=O)Nc2cccc(C(F)(F)F)c2)SC2=NCCN21
[6]
  LD50: 240 mg/kg
Mus musculus [7]
  Reduction: 36%

## CC1=C(C(=O)Nc2ccccc2F)SC2=NCCN21
[6]
  LD50: 100 mg/kg
Mus musculus [45]
  Reduction: 15%

## CC(C)Cc1ccc(C(C)C(=O)O)cc1 (configuration not stated) [IBUPROFEN]
Mus musculus [8]
  Analgesia: 50%
Mus musculus [35]
  Analgesia: 30%
Mus musculus [10]
  Analgesia: 90%
Mus musculus [3]
  NTD50: 470 mg/kg
Rattus norvegicus [4]
  UD50: 60 mg/kg
[5]
  LD50: > 1000 mg/kg

## OC1(C(F)(F)F)CSC2=NC3CCCCC3N21 (configuration not stated)
Mus musculus [7]
  Reduction: 18%

## CC1(O)CSC2=NC3CCCCC3N21 (configuration not stated)
Mus musculus [11]
  Reduction: 15%
Mus musculus [25]
  Reduction: 7%
Mus musculus [13]
  Reduction: 7%
Mus musculus [14]
  Reduction: 10%
Mus musculus [26]
  Reduction: 45%
Rattus norvegicus [28]
  Reduction: 3%
Rattus norvegicus [29]
  Reduction: 2%
Rattus norvegicus [30]
  Reduction: 11%

## CC1(C)SC2=NC3CCCCC3N2C1(O)c1ccccc1 (configuration not stated)
Mus musculus [7]; 200 mg/kg
  Reduction: 15% and 30%

## Cc1cc(C)c(NC(=O)C2=C(c3ccccc3)N3CCN=C3S2)c(C)c1
[6]
  LD50: 80 mg/kg
Mus musculus [26]
  Reduction: 23%

## CCOC(=O)C1=C(C)N2CCN=C2S1
[6]
  LD50: 180 mg/kg
Mus musculus [26]
  Reduction: 2%
